{"source": "ChEMBL document CHEMBL5705890", "about": "“Antitumor activity of an allosteric inhibitor of centromere-associated protein-E” (Proc Natl Acad Sci U S A, 2010)", "key": {"[1]": {"biological_target": "T1, Centromere-associated protein E (Homo sapiens, UniProt Q02224)", "T1 sequence (Q02224 whole entry, the tested form may be a part)": "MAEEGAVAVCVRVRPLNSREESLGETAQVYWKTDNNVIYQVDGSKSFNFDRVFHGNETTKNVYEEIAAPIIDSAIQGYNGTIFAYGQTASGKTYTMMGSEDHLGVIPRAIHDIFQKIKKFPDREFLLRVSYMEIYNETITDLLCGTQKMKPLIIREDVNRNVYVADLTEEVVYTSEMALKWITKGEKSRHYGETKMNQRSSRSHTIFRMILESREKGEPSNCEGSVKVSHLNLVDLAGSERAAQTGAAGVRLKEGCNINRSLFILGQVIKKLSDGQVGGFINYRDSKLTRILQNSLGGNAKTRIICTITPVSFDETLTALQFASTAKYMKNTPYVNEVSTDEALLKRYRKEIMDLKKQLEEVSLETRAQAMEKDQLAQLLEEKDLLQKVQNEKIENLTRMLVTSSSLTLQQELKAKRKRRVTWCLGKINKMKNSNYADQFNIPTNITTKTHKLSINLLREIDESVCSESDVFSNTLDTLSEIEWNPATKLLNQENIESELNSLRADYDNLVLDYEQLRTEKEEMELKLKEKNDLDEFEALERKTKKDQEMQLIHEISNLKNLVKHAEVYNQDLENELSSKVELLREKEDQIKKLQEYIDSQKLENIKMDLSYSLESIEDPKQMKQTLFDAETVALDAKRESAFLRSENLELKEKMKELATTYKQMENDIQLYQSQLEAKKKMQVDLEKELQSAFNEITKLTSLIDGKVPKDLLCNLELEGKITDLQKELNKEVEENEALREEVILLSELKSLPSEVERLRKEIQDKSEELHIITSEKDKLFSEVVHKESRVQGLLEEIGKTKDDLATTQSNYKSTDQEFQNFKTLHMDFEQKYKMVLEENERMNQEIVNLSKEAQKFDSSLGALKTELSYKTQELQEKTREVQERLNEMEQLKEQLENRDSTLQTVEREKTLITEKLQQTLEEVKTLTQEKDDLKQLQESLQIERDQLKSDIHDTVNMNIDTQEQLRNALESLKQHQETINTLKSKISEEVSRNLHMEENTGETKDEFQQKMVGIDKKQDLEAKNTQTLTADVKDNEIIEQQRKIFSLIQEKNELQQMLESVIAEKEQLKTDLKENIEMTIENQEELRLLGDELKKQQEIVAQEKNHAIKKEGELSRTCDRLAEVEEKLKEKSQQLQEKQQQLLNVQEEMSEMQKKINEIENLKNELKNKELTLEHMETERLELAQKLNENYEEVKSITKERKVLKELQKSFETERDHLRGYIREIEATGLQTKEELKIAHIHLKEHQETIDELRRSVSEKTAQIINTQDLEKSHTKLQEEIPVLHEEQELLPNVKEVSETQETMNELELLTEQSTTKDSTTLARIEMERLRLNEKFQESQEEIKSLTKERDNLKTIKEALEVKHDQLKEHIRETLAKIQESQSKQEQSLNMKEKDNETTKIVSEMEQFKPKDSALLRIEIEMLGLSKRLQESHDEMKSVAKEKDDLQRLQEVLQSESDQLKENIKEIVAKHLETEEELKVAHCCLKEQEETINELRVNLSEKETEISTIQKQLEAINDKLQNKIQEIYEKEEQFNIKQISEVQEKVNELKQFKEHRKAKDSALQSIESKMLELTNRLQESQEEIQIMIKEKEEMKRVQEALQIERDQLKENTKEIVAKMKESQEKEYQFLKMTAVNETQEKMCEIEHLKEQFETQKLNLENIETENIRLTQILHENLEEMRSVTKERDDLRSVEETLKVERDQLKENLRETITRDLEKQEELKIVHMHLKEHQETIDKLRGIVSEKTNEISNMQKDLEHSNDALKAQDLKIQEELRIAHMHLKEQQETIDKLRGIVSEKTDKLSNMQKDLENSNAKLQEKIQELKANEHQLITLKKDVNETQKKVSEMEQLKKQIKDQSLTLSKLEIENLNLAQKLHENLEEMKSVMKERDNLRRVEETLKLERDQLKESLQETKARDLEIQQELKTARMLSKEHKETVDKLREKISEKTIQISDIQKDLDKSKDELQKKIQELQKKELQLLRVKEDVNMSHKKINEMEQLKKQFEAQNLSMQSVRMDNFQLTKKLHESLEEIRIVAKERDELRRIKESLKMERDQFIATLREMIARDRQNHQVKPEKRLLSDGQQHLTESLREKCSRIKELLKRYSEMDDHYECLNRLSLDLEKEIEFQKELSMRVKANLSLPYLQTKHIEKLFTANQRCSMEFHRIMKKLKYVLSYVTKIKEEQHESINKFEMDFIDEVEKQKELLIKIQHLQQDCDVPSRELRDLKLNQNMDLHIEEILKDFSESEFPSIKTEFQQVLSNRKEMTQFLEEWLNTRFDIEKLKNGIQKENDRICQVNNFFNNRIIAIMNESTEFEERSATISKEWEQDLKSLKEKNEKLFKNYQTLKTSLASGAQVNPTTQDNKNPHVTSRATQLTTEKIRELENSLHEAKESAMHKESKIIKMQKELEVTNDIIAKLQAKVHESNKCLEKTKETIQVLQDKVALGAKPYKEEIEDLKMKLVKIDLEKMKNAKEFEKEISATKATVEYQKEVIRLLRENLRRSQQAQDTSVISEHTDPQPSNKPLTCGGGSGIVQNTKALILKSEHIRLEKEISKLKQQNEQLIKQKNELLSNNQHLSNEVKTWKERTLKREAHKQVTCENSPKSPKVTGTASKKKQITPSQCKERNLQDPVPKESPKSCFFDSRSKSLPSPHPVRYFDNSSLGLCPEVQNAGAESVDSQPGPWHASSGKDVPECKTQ", "experiment": "Uncompetitive binding affinity to microtubule-stimulated ATPase activity of C-terminal 6-his-tagged CENP-E (2 to 340 residues)(unknown origin) expressed in Escherichia coli BL21(DE3) assessed as apparent inhibition constant", "conditions": "read-out: Ki(app)", "in_short": "(§1)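 CENP-E motor domain (residues 2–340, C-terminal 6-his, from E. coli BL21(DE3)) run in MT-stimulated ATPase with 500 μM ATP, 5 μM paclitaxel-stabilized MT, 1 nM enzyme in PEM25 buffer, pH 6.8. Apparent Ki taken from the concentration-response curves with explicit correction for enzyme concentration.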"}, "[2]": {"biological_target": "T1, Centromere-associated protein E", "experiment": "Inhibition of microtubule-stimulated ATPase activity of C-terminal 6-his-tagged CENP-E (2 to 340 residues)(unknown origin) expressed in Escherichia coli BL21(DE3) in presence of ATP", "in_short": "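Steady-state ATPase of CENP-E motor domain, residues 2–340 with C-terminal 6-His tag, expressed in E. coli BL21(DE3). Run at 1 nM enzyme, 500 μM ATP and 5 μM paclitaxel-stabilized microtubules in PEM25 (25 mM PIPES-K pH 6.8, 2 mM MgCl2, 1 mM EGTA) plus 10 μM paclitaxel. IC50 taken from concentration-response curves.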"}, "[3]": {"biological_target": "T1, Centromere-associated protein E", "experiment": "Uncompetitive-like binding affinity to C-terminal 6-his-tagged CENP-E (2 to 340 residues)(unknown origin) expressed in Escherichia coli BL21(DE3) assessed as apparent inhibition constant in presence of ATP", "conditions": "read-out: Ki(app)"}, "[4]": {"biological_target": "T1, Centromere-associated protein E", "experiment": "Inhibition of ATPase activity of C-terminal 6-his-tagged CENP-E (2 to 340 residues)(unknown origin) expressed in Escherichia coli BL21(DE3) in presence of ATP"}, "[5]": {"biological_target": "T1, Centromere-associated protein E", "experiment": "Binding affinity to wild-type human CENP-E assessed as inhibition constant", "in_short": "as §1"}, "[6]": {"biological_target": "Centromere-associated protein E (Homo sapiens, UniProt Q02224, I182L/K184T/T183A)", "experiment": "Binding affinity to human CENP-E I182L/T183A/K184T mutant assessed as inhibition constant"}, "[7]": {"biological_target": "Centromere-associated protein E (Mus musculus, UniProt Q6RT24)", "sequence (Q6RT24 whole entry)": "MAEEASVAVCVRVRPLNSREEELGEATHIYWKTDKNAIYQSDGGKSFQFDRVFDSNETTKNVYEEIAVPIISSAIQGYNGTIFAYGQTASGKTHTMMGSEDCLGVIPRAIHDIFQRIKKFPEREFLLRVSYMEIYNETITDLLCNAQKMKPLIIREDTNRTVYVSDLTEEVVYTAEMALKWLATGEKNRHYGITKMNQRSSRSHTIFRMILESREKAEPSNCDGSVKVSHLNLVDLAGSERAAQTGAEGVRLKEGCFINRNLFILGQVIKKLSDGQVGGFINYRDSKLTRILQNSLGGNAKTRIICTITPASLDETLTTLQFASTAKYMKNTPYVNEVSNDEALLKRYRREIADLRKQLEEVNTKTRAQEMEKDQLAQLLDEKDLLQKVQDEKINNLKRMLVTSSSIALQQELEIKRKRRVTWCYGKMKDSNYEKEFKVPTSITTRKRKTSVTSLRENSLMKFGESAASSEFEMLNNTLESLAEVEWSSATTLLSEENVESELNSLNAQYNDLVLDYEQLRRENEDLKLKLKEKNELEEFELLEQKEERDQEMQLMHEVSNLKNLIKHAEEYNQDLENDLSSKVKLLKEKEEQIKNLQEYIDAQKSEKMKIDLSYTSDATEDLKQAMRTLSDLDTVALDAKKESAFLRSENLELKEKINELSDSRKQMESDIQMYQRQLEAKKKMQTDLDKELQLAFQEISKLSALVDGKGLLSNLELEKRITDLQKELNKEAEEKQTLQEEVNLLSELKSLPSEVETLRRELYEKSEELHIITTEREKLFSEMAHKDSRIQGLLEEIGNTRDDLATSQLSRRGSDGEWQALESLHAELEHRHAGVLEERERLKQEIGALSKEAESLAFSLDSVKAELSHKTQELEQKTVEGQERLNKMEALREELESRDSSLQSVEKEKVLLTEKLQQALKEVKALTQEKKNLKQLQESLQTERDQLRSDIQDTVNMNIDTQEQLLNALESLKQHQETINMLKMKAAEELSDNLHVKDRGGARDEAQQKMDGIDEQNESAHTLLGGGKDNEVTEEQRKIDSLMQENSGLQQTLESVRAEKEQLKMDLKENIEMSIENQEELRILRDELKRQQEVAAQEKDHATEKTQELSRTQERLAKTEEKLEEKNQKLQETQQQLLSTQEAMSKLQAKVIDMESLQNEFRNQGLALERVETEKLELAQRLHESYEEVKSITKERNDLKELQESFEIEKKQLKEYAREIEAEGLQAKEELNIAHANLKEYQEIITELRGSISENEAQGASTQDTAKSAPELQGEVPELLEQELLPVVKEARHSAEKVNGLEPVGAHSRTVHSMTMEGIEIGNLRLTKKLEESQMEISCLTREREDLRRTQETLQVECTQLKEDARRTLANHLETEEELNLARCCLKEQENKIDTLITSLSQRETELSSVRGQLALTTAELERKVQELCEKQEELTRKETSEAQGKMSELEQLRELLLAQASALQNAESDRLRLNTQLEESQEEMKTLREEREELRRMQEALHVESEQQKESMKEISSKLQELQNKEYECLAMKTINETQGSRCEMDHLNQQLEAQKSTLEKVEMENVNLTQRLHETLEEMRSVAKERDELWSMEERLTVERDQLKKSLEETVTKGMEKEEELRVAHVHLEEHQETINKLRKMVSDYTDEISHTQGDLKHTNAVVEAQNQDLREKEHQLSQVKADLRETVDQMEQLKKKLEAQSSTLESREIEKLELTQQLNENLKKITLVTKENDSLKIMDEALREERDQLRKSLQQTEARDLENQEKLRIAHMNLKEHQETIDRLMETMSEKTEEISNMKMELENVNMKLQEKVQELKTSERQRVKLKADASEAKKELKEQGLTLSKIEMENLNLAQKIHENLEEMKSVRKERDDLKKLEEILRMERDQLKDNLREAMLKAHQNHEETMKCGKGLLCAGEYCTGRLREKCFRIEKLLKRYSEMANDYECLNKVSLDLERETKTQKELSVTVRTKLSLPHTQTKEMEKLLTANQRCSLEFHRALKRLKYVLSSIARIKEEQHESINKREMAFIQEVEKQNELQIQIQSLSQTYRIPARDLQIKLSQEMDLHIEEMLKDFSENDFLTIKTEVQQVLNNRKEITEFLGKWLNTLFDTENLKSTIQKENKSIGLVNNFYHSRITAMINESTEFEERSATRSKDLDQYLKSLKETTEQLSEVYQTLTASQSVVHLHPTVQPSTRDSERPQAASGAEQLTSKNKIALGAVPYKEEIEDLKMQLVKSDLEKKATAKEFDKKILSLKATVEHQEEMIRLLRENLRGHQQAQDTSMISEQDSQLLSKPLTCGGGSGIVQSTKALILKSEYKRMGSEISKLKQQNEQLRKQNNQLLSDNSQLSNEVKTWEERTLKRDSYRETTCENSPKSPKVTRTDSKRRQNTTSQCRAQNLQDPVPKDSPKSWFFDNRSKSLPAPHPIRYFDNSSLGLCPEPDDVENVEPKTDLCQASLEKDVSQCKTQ", "experiment": "Binding affinity to wild-type mouse CENP-E assessed as inhibition constant"}, "Centromere protein E": {"biological_target": "Centromere protein E (Canis lupus familiaris, UniProt A0A8P0P634)", "experiment": "Binding affinity to wild-type dog CENP-E assessed as inhibition constant"}, "[8]": {"biological_target": "T1, Centromere-associated protein E", "experiment": "Competitive-like binding affinity to C-terminal 6-his-tagged CENP-E (2 to 340 residues)(unknown origin) expressed in Escherichia coli BL21(DE3) assessed as apparent inhibition constant in presence of ATP", "conditions": "read-out: Ki(app)"}}, "note": "pIC50, pKi: −log10 of the molar value.", "data": [{"smiles": "Cc1cccn2cc(-c3ccc(C[C@@H](CCO)NC(=O)c4ccc(OC(C)C)c(C#N)c4)cc3)nc12", "values": [{"measurement": "pKi", "setting": "[1]", "result": 8.33}, {"measurement": "pIC50", "setting": "[2]", "result": 8.43}, {"measurement": "pKi", "setting": "[3]", "result": 8.38}, {"measurement": "pIC50", "setting": "[4]", "result": 5.13}]}, {"smiles": "CNC(=O)C(Cc1ccc(C(=O)c2ccccc2)cc1)NC(=O)c1ccc(OC(C)C)c(Cl)c1", "note": "(stereo not given)", "values": [{"measurement": "pKi", "setting": "[5]", "result": 8.38}, {"measurement": "pIC50", "setting": "[2]", "result": 6.26}, {"measurement": "pKi", "setting": "[6]", "result": 7.14}, {"measurement": "pKi", "setting": "[7]", "result": 7.05}, {"measurement": "pKi", "setting": "Centromere protein E", "result": 8.62}, {"measurement": "pKi", "setting": "[8]", "result": 5.36}]}]}
